Series [1] concerns Mus musculus. Kind of series: Induction of lymphopenia in Balb/c mouse assessed as reduction of circulating lymphocytes at 0.5 mg/kg, po measured after 4 hrs relative to control. Format: functional. In a few lines: (§1)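 Single oral dose to Balb/c mice in PEG300 vehicle, as solution or suspension; vehicle-only group as control. Retro-orbital bleeds at 4 h and 24 h. Lymphocyte counts read on a hematology analyzer. Expressed as % reduction of circulating lymphocytes versus the vehicle group at each time. Group means, n = 3–4 per group.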

The test system of series [2] is Mus musculus. Description: Induction of lymphopenia in Balb/c mouse assessed as reduction of circulating lymphocytes at 30 mg/kg, po measured after 4 hrs relative to control. In kind it is functional. In a few lines:
as §1

Series [3] deals with Mus musculus. Kind of series: Induction of lymphopenia in Balb/c mouse assessed as reduction of circulating lymphocytes at 30 mg/kg, po measured after 24 hrs relative to control. In kind it is functional. The gist of the method: as §1
The nature of series [4]: Drug metabolism in orally dosed Balb/c mouse assessed as phosphate metabolite to parent AUC (0-24 hrs) ratio at after 24 hrs. In kind it is ADME, organism-based. The conditions noted are these: in vivo, po.
Series [5] has as its target Sphingosine 1-phosphate receptor 1 (Homo sapiens, UniProt P21453). Kind of series: Agonist activity at human S1P1 in HLE cell membranes incubated for 45 mins by scintillation counting based [35S]GTP-gamma-S binding assay. More on the design: species or system Cell membrane.
Series [6] addresses T1, Sphingosine 1-phosphate receptor 3 (Homo sapiens, UniProt Q99500). Kind of series: Agonist activity at human S1P3 expressed in EDG3-Ga15-bla HEK293T cells incubated for 45 mins by scintillation counting based [35S]GTP-gamma-S binding assay relative to control. In kind it is cell membranes, Cell membrane. In a few lines:
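Membranes from EDG3-Ga15-bla HEK293T cells, 3 μg protein/well, mixed with compound in 3-fold dilution series. Room temperature, 45 min. Filter capture, water washes, scintillation counting. EC50 taken at 50% of each compound's own Ymax.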
Background: GTPγS is a poorly hydrolysed GTP analogue; its binding reports G protein activation.

The target in series [7] is T1, Sphingosine 1-phosphate receptor 3. Kind of series: Antagonist activity at human S1P3 expressed in EDG3-Ga15-bla HEK293T cells incubated for 45 mins by scintillation counting based [35S]GTP-gamma-S binding assay relative to control. In kind it is cell membranes, Cell membrane.
Series [8] deals with Mus musculus. Kind of series: Induction of lymphopenia in orally dosed Balb/c mouse assessed as reduction of circulating lymphocytes measured after 24 hrs relative to control. Format: functional, organism-based. In a few lines: as §1
Series [9] deals with Mus musculus. Kind of series: Induction of lymphopenia in Balb/c mouse assessed as reduction of circulating lymphocytes at 0.5 mg/kg, po measured after 24 hrs relative to control. In kind it is functional. The gist of the method: as §1
The subject of series [10] is Mus musculus. Kind of series: Induction of lymphopenia in Balb/c mouse assessed as reduction of circulating lymphocytes at 1 mg/kg, po measured after 4 hrs relative to control. In kind it is functional. The gist of the method:
as §1

Series [11] concerns Mus musculus. Kind of series: Induction of lymphopenia in Balb/c mouse assessed as reduction of circulating lymphocytes at 10 mg/kg, po measured after 4 hrs relative to control. In kind it is functional. The gist of the method:
as §1

Series [12] relates to Mus musculus. Kind of series: Induction of lymphopenia in Balb/c mouse assessed as reduction of circulating lymphocytes at 10 mg/kg, po measured after 24 hrs relative to control. In kind it is functional. In a few lines: as §1
Another series addresses hERG (KCNH2) (Homo sapiens, UniProt Q12809). Kind of series: Inhibition of human ERG expressed in HEK293 cells assessed as inhibition of peak tail current at 0.3 uM by patch clamp analysis. Particulars: HEK293 cells expressing human ERG. Format: cell-based. The gist of the method:
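Whole-cell patch clamp on HEK293 cells stably expressing the cloned hERG α subunit, in aqueous buffer pH 7.4 at room temperature. Test pulses at 0.05 Hz stepped from holding to +20 mV for 2 s. Tail currents evoked by a subsequent voltage step. Inhibition measured on peak tail current.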
(In general: The patch-clamp technique gives a direct electrical read-out from membranes.)

Series [13] in a line: Inhibition of sodium channel (unknown origin) assessed as reduction in Na+ flux. On the set-up: species or system Homo sapiens.
For another series, the target named is Cytochrome P450 3A4 (Homo sapiens, UniProt P08684). Description: Inhibition of CYP3A4 (unknown origin). Format: ADME.
Cytochrome P450 3A4, sequence (P08684 whole entry): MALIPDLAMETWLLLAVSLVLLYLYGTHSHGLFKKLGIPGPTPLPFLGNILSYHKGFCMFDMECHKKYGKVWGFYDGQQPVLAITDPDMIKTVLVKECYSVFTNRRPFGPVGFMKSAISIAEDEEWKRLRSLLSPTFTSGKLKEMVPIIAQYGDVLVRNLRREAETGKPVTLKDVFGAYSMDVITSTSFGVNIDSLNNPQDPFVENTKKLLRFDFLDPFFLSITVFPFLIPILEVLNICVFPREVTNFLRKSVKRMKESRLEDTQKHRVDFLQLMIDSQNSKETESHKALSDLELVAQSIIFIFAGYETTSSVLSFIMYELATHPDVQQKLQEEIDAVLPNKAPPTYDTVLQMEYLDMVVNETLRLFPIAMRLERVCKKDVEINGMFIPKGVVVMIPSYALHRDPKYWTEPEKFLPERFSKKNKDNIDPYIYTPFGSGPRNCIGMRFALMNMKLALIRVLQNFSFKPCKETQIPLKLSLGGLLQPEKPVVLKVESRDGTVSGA
A further series concerns the target Cytochrome P450 2D6 (Homo sapiens, UniProt P10635). Description: Inhibition of CYP2D6 (unknown origin). In kind it is ADME.
In another series the target is T2, Cytochrome P450 2C8 (Homo sapiens, UniProt P10632).
T2 sequence (P10632 whole entry): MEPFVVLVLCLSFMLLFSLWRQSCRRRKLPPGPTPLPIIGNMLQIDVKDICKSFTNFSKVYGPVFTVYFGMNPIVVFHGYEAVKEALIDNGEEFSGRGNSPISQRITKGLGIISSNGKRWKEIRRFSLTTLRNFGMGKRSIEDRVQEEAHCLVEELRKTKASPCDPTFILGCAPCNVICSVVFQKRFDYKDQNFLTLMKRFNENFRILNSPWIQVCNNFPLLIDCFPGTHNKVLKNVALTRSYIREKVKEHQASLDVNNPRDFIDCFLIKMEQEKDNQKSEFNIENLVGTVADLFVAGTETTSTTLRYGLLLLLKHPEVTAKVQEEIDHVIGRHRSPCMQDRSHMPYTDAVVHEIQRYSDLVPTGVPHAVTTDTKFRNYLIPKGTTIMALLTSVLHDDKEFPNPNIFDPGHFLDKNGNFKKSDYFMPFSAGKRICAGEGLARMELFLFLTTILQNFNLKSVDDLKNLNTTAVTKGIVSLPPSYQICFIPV
Description: Inhibition of CYP2C8 (unknown origin). In kind it is ADME.

The target in the next series is Cytochrome P450 2C9 (Homo sapiens, UniProt P11712). Kind of series: Inhibition of CYP2C9 (unknown origin). Format: ADME.
Cytochrome P450 2C9, sequence (P11712 whole entry): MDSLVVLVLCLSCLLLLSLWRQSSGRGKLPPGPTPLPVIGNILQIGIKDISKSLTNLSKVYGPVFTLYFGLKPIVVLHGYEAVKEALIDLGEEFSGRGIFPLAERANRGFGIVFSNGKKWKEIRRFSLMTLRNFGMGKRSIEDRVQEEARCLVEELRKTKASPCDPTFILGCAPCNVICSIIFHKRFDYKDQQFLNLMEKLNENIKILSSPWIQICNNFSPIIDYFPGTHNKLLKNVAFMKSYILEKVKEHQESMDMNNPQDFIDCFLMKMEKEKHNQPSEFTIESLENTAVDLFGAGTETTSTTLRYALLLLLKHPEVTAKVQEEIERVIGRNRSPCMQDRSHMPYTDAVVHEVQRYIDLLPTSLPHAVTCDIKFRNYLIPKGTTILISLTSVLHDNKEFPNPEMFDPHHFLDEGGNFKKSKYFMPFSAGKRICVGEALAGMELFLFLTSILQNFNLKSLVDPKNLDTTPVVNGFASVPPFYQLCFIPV
The next series addresses Cytochrome P450 2C19 (Homo sapiens, UniProt P33261). Kind of series: Inhibition of CYP2C19 (unknown origin). Format: ADME.
A short description of series [14]: Half life in human liver microsomes. Format: ADME, Microsome. A general note: Microsomes from liver hold many membrane-bound enzymes, among them those of drug oxidation.
The nature of series [15]: Half life in rat liver microsomes. In kind it is ADME, Microsome.
Series [16] is described as follows: Half life in mouse liver microsomes. Format: ADME, Microsome.
Series [17] can be described thus: Half life in monkey liver microsomes. Format: ADME, Macaca mulatta, Microsome. The conditions noted are these: rhesus monkey.
A short description of series [18]: Unbound fraction in human plasma. Format: ADME, cell-free.
The nature of series [19]: Unbound fraction in rat plasma. In kind it is ADME, cell-free.
Series [20] can be described thus: Unbound fraction in mouse plasma. Format: ADME, cell-free.
The nature of series [21]: Unbound fraction in cynomolgus monkey plasma. In kind it is ADME, cell-free, Macaca fascicularis.
The nature of series [22]: Unbound fraction in dog plasma. Format: ADME, cell-free, Canis lupus familiaris.
The nature of series [23]: Half life in mouse. The conditions noted are these: in vivo. In kind it is ADME, organism-based.
Series [24] concerns Mus musculus. Description: Suppression of experimental autoimmune-encephalomyelositis in MOG peptide induced C57BL/6 mouse EAE chronic model assessed as improvement in clinical scores at 0.5 to 4 mg/kg, po dosed every other day. In kind it is functional, organism-based. Particulars: dose 0.5-4 mg/kg. The gist of the method:
(§2)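 C57BL/6 female mice, 6–8 weeks, n=10 per group, immunized subcutaneously with MOG35-55 emulsified 1:1 in incomplete Freund's adjuvant plus M. tuberculosis H37RA. Oral dosing from day 1, every other day or daily as stated. Clinical scores graded up to 5 (death) and averaged per group. At termination, lumbar spinal cord taken for formalin fixation and paraffin sections stained with H&E and Luxol Fast Blue. Groups compared by one-way ANOVA with Tukey post test.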

Series [25] relates to Mus musculus. Kind of series: Suppression of experimental autoimmune-encephalomyelositis in MOG peptide induced C57BL/6 mouse EAE chronic model assessed as improvement in clinical scores at 4 mg/kg, po dosed every other day relative to control. Format: functional. The gist of the method:
as §2

The subject of series [26] is Mus musculus. Description: Suppression of experimental autoimmune-encephalomyelositis in MOG peptide induced C57BL/6 mouse EAE chronic model assessed as reduction in central nervous system damage at 0.5 to 4 mg/kg, po dosed every other day by hematoxylin and eosin staining based histological analysis relative to control. Format: functional, organism-based. The conditions noted are these: dose 0.5-4 mg/kg. In a few lines:
as §2

Series [27] relates to Mus musculus. Kind of series: Suppression of experimental autoimmune-encephalomyelositis in MOG peptide induced C57BL/6 mouse EAE chronic model assessed as improvement in clinical scores at 0.5 mg/kg, po dosed every other day relative to control. Format: functional. In a few lines:
as §2

For series [28], the system named is Cerebellum. Kind of series: Induction of remyelination in lysophosphatidylcholine-induced demyelination in CD1 mouse organotypic cerebellar slice at 0.01 to 10 nM incubated for 7 days by immunohistochemistry based three-dimensional brain cell culture assay. Format: functional, tissue-based. Particulars: dose 0.01-10 nM, time 7.0 day. The gist of the method:
(§3)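 Cerebellum from P1-2 CD1 mouse pups cut into 350 μm parasagittal slices. Cultured on inserts at 36–37 °C, 5% CO2, in MEM/horse serum/EBSS/glucose medium for 13 days. Demyelination with 0.5 mg/ml LPC overnight, then 24 h in medium, then 7 days of treatment. Slices immunostained for MBP and CBD and imaged by confocal at ×40. Myelination index = CBD+MBP double-stained area divided by CBD single-stained area. ANOVA with Dunnett test.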

Series [29] deals with Cerebellum. Description: Induction of remyelination in lysophosphatidylcholine-induced demyelination in CD1 mouse organotypic cerebellar slice assessed as promotion of Purkinje cell axonal remyelination at 0.01 to 10 nM incubated for 7 days by immunohistochemistry based three-dimensional brain cell culture assay. In kind it is functional, tissue-based. Particulars: dose 0.01-10 nM, time 7.0 day. The gist of the method: as §3

In series [30] the test system is Cerebellum. Kind of series: Induction of remyelination in lysophosphatidylcholine-induced demyelination in CD1 mouse organotypic cerebellar slice assessed as myelination index level at 0.01 to 10 nM incubated for 7 days by immunohistochemistry based three-dimensional brain cell culture assay (reference value: 50%). Format: functional. Particulars: dose 0.01-10 nM, time 7 day. The gist of the method:
as §3

Molecules are shown by their SMILES. The source made the active and inactive calls. The calls are words filed in the database; no cut-off is given here.

T1 sequence (Q99500 whole entry): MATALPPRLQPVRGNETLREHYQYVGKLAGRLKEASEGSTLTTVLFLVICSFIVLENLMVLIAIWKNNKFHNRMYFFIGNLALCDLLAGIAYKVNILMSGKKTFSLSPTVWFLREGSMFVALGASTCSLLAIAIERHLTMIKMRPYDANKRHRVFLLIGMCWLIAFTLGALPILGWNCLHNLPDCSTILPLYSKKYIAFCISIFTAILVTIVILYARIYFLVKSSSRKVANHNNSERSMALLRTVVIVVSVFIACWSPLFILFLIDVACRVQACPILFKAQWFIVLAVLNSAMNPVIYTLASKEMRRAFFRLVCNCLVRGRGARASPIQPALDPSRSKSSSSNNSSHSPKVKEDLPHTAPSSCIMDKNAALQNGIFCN
Sphingosine 1-phosphate receptor 1, sequence (P21453 whole entry): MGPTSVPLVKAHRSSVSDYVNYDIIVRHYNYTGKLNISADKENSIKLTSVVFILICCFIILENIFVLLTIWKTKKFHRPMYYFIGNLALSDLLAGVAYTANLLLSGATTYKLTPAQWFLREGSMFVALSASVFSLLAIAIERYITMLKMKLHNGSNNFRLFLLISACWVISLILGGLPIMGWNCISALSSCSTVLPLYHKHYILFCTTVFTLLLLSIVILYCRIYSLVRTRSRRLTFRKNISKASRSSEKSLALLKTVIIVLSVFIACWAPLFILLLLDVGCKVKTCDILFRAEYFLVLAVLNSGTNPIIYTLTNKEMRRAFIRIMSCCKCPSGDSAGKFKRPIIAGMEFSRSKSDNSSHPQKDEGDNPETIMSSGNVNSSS
Cytochrome P450 2C19, sequence (P33261 whole entry): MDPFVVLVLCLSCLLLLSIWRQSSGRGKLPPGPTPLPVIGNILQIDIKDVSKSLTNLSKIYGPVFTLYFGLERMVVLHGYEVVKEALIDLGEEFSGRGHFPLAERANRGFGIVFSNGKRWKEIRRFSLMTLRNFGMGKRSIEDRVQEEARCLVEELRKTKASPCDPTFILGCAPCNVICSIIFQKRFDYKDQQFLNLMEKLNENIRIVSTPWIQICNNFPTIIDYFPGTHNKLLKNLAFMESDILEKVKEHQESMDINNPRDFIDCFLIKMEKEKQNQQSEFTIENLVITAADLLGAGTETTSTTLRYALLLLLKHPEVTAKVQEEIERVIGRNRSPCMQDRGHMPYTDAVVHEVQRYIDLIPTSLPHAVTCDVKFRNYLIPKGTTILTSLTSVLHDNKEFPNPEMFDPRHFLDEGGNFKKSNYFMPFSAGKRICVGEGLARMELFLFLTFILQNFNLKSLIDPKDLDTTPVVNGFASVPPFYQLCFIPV
Cytochrome P450 2D6, sequence (P10635 whole entry): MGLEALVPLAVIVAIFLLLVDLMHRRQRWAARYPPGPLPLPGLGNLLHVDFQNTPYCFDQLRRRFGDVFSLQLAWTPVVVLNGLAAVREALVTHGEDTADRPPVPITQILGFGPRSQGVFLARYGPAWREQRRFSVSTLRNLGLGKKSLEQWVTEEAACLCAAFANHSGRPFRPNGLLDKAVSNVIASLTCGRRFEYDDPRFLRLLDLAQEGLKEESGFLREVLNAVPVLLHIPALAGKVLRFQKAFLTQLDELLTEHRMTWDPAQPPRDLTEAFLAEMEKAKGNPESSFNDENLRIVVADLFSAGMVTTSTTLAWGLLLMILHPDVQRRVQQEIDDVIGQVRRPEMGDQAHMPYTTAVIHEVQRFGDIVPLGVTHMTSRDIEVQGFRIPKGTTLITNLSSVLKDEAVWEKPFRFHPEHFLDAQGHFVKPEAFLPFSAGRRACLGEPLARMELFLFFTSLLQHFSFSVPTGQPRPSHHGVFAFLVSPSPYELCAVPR
hERG (KCNH2), sequence (Q12809 whole entry): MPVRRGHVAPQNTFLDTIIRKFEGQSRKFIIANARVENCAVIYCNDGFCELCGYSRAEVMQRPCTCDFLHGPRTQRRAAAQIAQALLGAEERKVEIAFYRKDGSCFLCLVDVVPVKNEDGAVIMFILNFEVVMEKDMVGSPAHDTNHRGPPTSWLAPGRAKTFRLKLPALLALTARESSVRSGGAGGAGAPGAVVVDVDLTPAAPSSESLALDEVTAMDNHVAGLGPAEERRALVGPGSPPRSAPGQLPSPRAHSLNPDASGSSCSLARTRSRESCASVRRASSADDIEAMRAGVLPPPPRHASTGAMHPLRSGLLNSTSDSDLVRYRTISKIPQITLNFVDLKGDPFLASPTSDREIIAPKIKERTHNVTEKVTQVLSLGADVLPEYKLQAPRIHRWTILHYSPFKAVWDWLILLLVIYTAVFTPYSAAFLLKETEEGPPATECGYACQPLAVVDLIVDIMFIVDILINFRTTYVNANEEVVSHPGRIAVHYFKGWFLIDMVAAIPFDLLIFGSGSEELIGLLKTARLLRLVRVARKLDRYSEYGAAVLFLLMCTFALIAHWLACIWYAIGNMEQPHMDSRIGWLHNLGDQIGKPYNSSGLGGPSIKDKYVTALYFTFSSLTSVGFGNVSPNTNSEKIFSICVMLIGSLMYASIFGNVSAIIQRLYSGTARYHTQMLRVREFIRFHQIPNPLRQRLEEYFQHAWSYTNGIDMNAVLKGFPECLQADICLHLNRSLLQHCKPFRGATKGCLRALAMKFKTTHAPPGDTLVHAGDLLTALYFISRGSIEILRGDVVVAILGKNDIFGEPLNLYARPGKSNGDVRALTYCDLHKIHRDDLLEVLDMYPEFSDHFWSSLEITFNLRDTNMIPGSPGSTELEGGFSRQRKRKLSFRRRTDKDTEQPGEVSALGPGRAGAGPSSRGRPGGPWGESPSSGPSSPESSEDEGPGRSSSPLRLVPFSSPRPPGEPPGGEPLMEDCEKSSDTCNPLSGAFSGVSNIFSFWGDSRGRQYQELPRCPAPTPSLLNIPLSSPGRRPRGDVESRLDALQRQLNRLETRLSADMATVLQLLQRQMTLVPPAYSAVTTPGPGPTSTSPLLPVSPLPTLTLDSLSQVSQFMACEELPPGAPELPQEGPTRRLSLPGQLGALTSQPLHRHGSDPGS

What is called inhibition in vivo is how much of the control response was suppressed. Take `CCCCCC[C@H]1CCc2cc([C@H]3CC[C@](N)(CO)C3)ccc2C1`: the inhibition in vivo at 0.5 mg/kg in the series with Mus musculus [1] is 21%. The inhibition in vivo at 30 mg/kg with Mus musculus [2] amounted to 66%; with Mus musculus [3], 84%. Moreover, the Ratio in [4] is 0.57.

By EC50 is commonly meant the concentration at which the effect is half-maximal. Usually IC50 stands for the midpoint of a concentration-inhibition curve. `CCCCCC[C@H]1CCc2cc([C@H]3CC[C@](N)(COP(=O)(O)O)C3)ccc2C1`: the EC50 in series [5] is 60 nM; in series [6], > 1000 nM; in the series on Mus musculus [8], 35 nM. Further, in series [7], the IC50 was > 1000 nM.

Usually inhibition stands for the relative decrease from the control value, in per cent. The term half-life denotes the time in which the quantity being followed falls by half. In the case of `CCCCCC[C@@H]1CCc2cc([C@H]3CC[C@](N)(CO)C3)ccc2C1` [BMS-986104], the inhibition in vivo at 0.5 mg/kg in the series with Mus musculus [1] turned out to be 52%; in the series on Mus musculus [9], 68%. Besides, the values for the inhibition in vivo at 30 mg/kg in the series with Mus musculus [2] and with Mus musculus [3] were 88% and 90%, respectively. In addition, the Activity entry is “Dose-dependent effect” with Mus musculus [8], “Dose-dependent effect” with Mus musculus [24], 55% in the series with Mus musculus [25] and 33% with Mus musculus [27]. For the same compound, the inhibition in vivo at 1 mg/kg with Mus musculus [10] turned out to be 52%. The inhibition in vivo at 10 mg/kg worked out at 80% in the series on Mus musculus [11] and 90% in the series on Mus musculus [12]. Besides, in [4], the Ratio turned out to be 0.51. Besides, at hERG (KCNH2), the inhibition at 0.3 µM was found to be 36%. Besides, the IC50 in series [13] is > 80000 nM; on Cytochrome P450 3A4 it was 19000 nM; against Cytochrome P450 2D6, > 20000 nM; against Cytochrome P450 2C8 it was 5000 nM; against Cytochrome P450 2C9, > 20000 nM; on Cytochrome P450 2C19, > 20000 nM. Besides, the half-life in series [14] is 1.78 h; in series [15], 2 h; in series [16] it was 2 h; in series [17] it was 2 h; in [23] it was 98 h. Further, the Fu in series [18], in series [19], in series [20], in series [21] and in series [22] was < 1% throughout. The result in the series with Mus musculus [26] was Active.

For `CCCCCC[C@@H]1CCc2cc([C@H]3CC[C@](N)(COP(=O)(O)O)C3)ccc2C1`, the half-maximal effective concentration (EC50) in [5] is 6.4 nM; in series [6], > 1000 nM. The IC50 in [7] is > 1000 nM. For the same compound, the outcome in the series with Cerebellum [28] and in the series with Cerebellum [29] was Active. For the same compound, the Activity with Cerebellum [30] came out at 100%.

The values are drawn from ChEMBL document CHEMBL4715806, “Asymmetric Hydroboration Approach to the Scalable Synthesis of ((1R,3S)-1-Amino-3-((R)-6-hexyl-5,6,7,8-tetrahydronaphthalen-2-yl)cyclopentyl)methanol (BMS-986104) as a Potent S1P Receptor Modulator” (J Med Chem, 2016).
